From PubChem
PP1 counter = PP1-alpha phosphatase inhibitors, primary screen, counter-screen for PP5 inhibitor project, biochemical, fluorescence, OMFP substrate, single point. Serine/threonine-protein phosphatase PP1-alpha catalytic subunit (Homo sapiens), P62136. purified PP1alpha. inhibition, % at 6.7 µM. actives 0.9% (n = 320,000). AID 2235, 2010;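 active = inhibition above the mean inhibition of all tested compounds plus 3 SD, computed separately for each screening campaign, cut at about 15% in these data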
Target sequence (P62136 whole entry, looked up): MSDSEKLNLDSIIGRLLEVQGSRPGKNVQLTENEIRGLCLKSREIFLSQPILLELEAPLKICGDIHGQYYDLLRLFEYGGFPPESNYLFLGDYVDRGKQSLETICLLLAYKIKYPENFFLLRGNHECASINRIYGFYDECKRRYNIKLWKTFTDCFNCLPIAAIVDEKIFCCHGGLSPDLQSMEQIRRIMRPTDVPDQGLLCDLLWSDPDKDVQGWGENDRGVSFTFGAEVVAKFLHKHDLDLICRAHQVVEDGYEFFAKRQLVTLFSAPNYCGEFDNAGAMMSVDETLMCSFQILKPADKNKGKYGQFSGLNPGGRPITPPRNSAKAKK
PP5 inh = PP5 phosphatase inhibitors, primary screen, biochemical, fluorescence; inhibition, % at 6.7 µM; actives 0.18% (n = 320,000); AID 1987, 2009; Serine/threonine-protein phosphatase 5 (Homo sapiens), P53041; purified PP5c, OMFP substrate fluorescence;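 active = inhibition above the campaign's mean inhibition across all tested compounds plus 3 SD, cut at about 9.5% in these data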
NadD inh = inhibitors of S. aureus NadD, primary screen, biochemical, colorimetric, uHTS | AID 602399, 2012 | inhibition, % at 20 µM | purified NadD enzyme, colorimetric absorbance read-out | actives 0.78% (n = 360,000); in the data active = inhibition above about 26%
core dimer inh = inhibitors of HCV core protein dimerization, primary screen, biochemical, TR-FRET, high-throughput. TR-FRET GST/Flag-core106 dimerization, 1536-well. inhibition, % at 5 µM. actives 0.33% (n = 300,000). AID 1899, 2009;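 active = inhibition above the mean of all tested compounds plus 3 SD, set per screening campaign, cut at about 45% in these data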
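Material: GST/Flag-tagged HCV core106 proteins. Incubation: 4 h, 22.5 °C incubation. Read-out basis: inhibition (%) from 671 over 617 nm ratio. Measured by: TR-FRET, excitation 340 nm, emission 617 and 671 nm.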
Myeloid diff MLP = induction of myeloid progenitor differentiation, primary screen, cell-based, flow cytometry, MLPCN library; actives 1% (n = 360,000); ER-HoxA9 myeloid progenitors, lysozyme-GFP differentiation; AID 624256, 2012; calls only at 10 µM;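 active = normalized GFP-positive differentiation at or above the plate's own cutoff, the solvent-only control mean plus 3 SD; inconclusive = no clear call, values can overlap the other calls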;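 note: cells exposed to compound for four days before flow analysis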
CTSL1 counter = Fasciola hepatica cathepsin L1 inhibitors, primary screen, counter-screen for PFM18AAP inhibitor project, biochemical, QFRET, fluorogenic peptide substrate; actives 0.49% (n = 300,000); recombinant F. hepatica cathepsin L1, Z-Leu-Arg-MCA fluorescence; inhibition, % at 5.96 µM;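 active = inhibition above the mean of all tested compounds plus 3 SD, set per screening campaign, cut at about 17% in these data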
NadD inh conf = inhibitors of S. aureus NadD, confirmation, biochemical, colorimetric, single concentration | shares compounds with NadD inh | purified S. aureus NadD, colorimetric enzyme assay | inhibition, % at 20 µM | actives 13% (n = 2,000) | AID 624309, 2012; in the data active = inhibition mostly above about 42%, no sharp cut-off; inactive = mostly below about 42%
Hits are given with their value; – = inactive; ? = inconclusive; · = no result shown; + = active, no number. Sampled rows, rich in hits. Any-hit rate of the full collection: about 3.1%.

SMILES | PP1 counter | PP5 inh | NadD inh | core dimer inh | Myeloid diff MLP | CTSL1 counter | NadD inh conf
CCc1c(C)sc(NC(=O)c2ccoc2C)c1C(N)=O | – | – | – | – | – | – | ·
CCCCn1c(NC(C)=O)c(C#N)c2nc3ccccc3nc21 | – | – | – | – | – | – | ·
O=C(COC(=O)c1ccccc1)NCc1ccco1 | – | – | – | – | – | – | ·
O=C(NCc1nc(-c2ccc(Cl)cc2)no1)c1ccc2c(c1)OCO2 | – | – | – | – | – | – | ·
O=c1oc2ccccc2cc1-c1nc2c(s1)CCc1ccccc1-2 | – | – | – | – | – | – | ·
Cc1ccc(NC(=O)c2cccc(S(=O)(=O)N3CCN(c4ccc(F)cc4)CC3)c2)nc1 | – | – | – | – | – | – | ·
N#C/C(=C\c1ccc(OCc2ccccc2)cc1)C(=O)Nc1nc2c(s1)CCN(Cc1ccccc1)C2 | – | – | – | – | – | – | ·
Cc1ccc(-c2cc(C(=O)Nc3ccc(S(=O)(=O)Nc4onc(C)c4C)cc3)c3ccccc3n2)cc1 | – | – | 31 | – | – | – | 66
COC(=O)c1ccc2c(c1)C(C)(C)C(/C=C/c1ccc(OC)c(OC)c1OC)=[N+]2C | – | – | – | – | ? | – | ·
O=C(Cc1ccccc1)Nc1ncnc2c1C(c1ccccc1)c1c(ccc3ccccc13)O2 (stereo not drawn) | · | · | 32 | · | – | · | –
CCN1C[C@@H]2[C@@H]3C(=O)N(C)C(=O)[C@@H]3[C@](C)(C1=O)N2C(=O)c1ccc(C)cc1 | · | · | – | · | – | · | ·
CC(C)NC(=O)N1Cc2cc(C(=O)NC3CCC3)nc(-c3cccc(-c4cncnc4)c3)c2[C@H]1CCO | · | · | – | · | – | · | ·
CSc1nc(N)c(C(=O)N(c2ccccc2)c2ccccc2)s1 | · | · | – | · | – | · | ·
Cc1ccc(C2CC(=O)N3CN(c4ccc(Br)cc4)CSC3=C2C#N)o1 (stereo not drawn) | – | – | 43 | 48 | – | – | –
CCOc1cccc(/C=C2/NC(=O)N(CC(=O)Nc3cccc(C)c3)C2=O)c1O | – | – | – | – | – | – | ·
Cc1cc(C(=O)N/N=C/c2ccco2)c2ccccc2n1 | – | – | – | – | – | – | ·
Cn1c(CNC(=O)c2ccc(Cl)c(Cl)c2)nnc1SCC(=O)Nc1sc2c(c1C#N)CCCC2 | – | – | 45 | – | – | – | –
O=C(Cc1cn2ccsc2n1)Nc1nc2c(s1)CN(Cc1ccccc1)CC2 | – | – | 35 | – | – | – | –
CCNC(=O)/C(C#N)=C/c1c(N2CCCCCC2)nc2ccccn2c1=O | – | – | – | – | – | – | ·
COc1ccc(C(C)NC(=O)CCc2ccccc2)cc1 (stereo not drawn) | – | – | – | – | – | – | ·
O=c1c(/C=N/Nc2ccccc2)c(Sc2nnnn2-c2ccccc2)nc2ccccn12 | · | · | 31 | · | – | · | –
CCOC(=O)C1=C(CSc2nc(-c3ccccc3)ccc2C#N)OC(N)=C(C#N)C1c1ccccc1 (stereo not drawn) | – | – | 37 | 53 | + | – | –
N#Cc1ccc(NC(=O)Nc2ccc(Oc3ccc(NC(=O)Nc4ccc(C#N)cc4)cc3)cc2)cc1 | 17 | – | 28 | – | – | – | –
COc1ccc(/C=C2/N=C(SCC(=O)Nc3cc(C)on3)N(c3ccccc3)C2=O)cc1 | – | – | – | – | – | – | ·
CN1CCN(C(c2ccccc2)c2ccc(Cl)cc2)CC1 (stereo not drawn) | – | – | – | – | – | – | ·
SMILES | PP1 counter | PP5 inh | NadD inh | core dimer inh | Myeloid diff MLP | CTSL1 counter | NadD inh conf
O=C1NC[C@H](Cc2ccc(O)cc2)N(C[C@@H]2CCCN2C[C@H](Cc2ccccc2)N2C[C@H](Cc3ccc(O)cc3)N(CC3CCCCC3)C(=O)C2=O)C1=O | · | · | 41 | · | – | · | –
CCCCc1nc2ccccc2c(=O)n1NC(=O)c1c(O)c2c(n(CC(C)C)c1=O)CCCC2 | · | · | 33 | · | – | · | –
O=C(c1cc2sccc2n1Cc1ccc(F)cc1)N1CCN(c2nc3ccccc3s2)CC1 | 17 | – | 55 | – | – | – | –
O=C1NC[C@H](Cc2ccccc2)N(C[C@@H]2CCCN2C[C@H](Cc2ccc(O)cc2)N2C[C@H](Cc3ccc(O)cc3)N(CC3CCCCC3)C(=O)C2=O)C1=O | · | · | 32 | · | – | · | –
Cc1c([N+](=O)[O-])cc(N2C(=O)C=CC2=O)cc1[N+](=O)[O-] | · | · | 42 | · | – | · | 57
COc1ccc(C(=O)NCCS(=O)(=O)NCc2ccccc2OC)cc1 | – | – | – | – | – | – | ·
Cc1ccc(SC2=C(N(C)C)C(=O)c3ccccc3C2=O)cc1 | · | · | – | · | · | · | ·
O=C(NC(=S)Nc1ccccc1N1CCCC1)c1ccc(-c2cccc([N+](=O)[O-])c2)o1 | – | – | 32 | – | – | – | –
Cc1c2cnn(CC(=O)Nc3c(F)c(F)cc(F)c3F)c(=O)c2c(C)n1Cc1ccccc1F | – | – | 32 | 55 | – | – | –
N#C/C(=C/c1ccc(N2CCCCC2)o1)C(=O)Nc1ccc2ccccc2c1 | · | · | – | · | – | · | ·
Cc1cc(=O)oc2cc(OCc3ccc(C(=O)OCC(=O)Nc4ccc(N(C)C)cc4)cc3)ccc12 | · | · | 35 | · | – | · | –
CN(C)c1ccc(-c2cccc(C3CC=CC4C3C(=O)N(Cc3ccccc3)C4c3ccc4ccccc4c3)c2)cc1 (stereo not drawn) | – | – | 32 | – | – | – | –
S=c1[nH]nc(-c2ccccn2)n1/N=C/c1ccc(Cl)c(Cl)c1 | – | – | – | – | – | – | ·
O=C(Nc1nc2c(s1)CN(Cc1ccccc1)CC2)c1cccc(S(=O)(=O)N2CCc3ccccc32)c1 | – | – | 34 | – | + | – | –
CCOC(=O)c1ccc2ncc(C(=O)OCC)c(NCCN3CCOCC3)c2c1 | – | – | – | – | – | – | ·
COc1ccc(-c2csc(Nc3ccc(S(=O)(=O)Nc4cc(OC)nc(OC)n4)cc3)n2)cc1 | – | – | 28 | – | – | – | –
CC(=O)N(\C=C/C=C/C=C1\Sc2ccccc2C1=O)c1ccccc1 | – | – | – | – | – | – | ·
CCOc1ccc(CCN2C(=S)N([C@@H](CC(C)C)CN3CCCC3CN3C(=S)NC[C@@H]3Cc3ccc(O)cc3)C[C@@H]2Cc2ccc(O)cc2)cc1 (stereo partly drawn) | · | · | 37 | · | – | · | –
